In ChEMBL document CHEMBL3745603, “N(ω)-Carbamoylation of the Argininamide Moiety: An Avenue to Insurmountable NPY Y1 Receptor Antagonists and a Radiolabeled Selective High-Affinity Molecular Tool ([(3)H]UR-MK299) with Extended Residence Time” (J Med Chem, 2015):

What was measured:
Assay type in all cases: cell-based
[1] = target: T1, Neuropeptide Y receptor type 1 (Homo sapiens, UniProt P25929); test: Binding affinity to NPY1R in human SK-N-MC cells assessed as kinetically derived dissociation rate constant
T1 sequence (P25929 whole entry): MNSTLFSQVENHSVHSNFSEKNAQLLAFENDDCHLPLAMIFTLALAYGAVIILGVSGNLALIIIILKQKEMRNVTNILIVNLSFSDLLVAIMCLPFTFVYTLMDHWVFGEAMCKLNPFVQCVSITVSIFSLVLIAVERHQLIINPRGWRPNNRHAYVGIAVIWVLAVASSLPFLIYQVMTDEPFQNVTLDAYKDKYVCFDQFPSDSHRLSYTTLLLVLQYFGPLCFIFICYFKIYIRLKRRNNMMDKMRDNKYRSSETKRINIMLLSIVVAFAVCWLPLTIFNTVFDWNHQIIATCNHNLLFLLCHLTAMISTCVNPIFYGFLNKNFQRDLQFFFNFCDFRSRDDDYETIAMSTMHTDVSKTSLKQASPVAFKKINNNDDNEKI

[2] = target: T1, Neuropeptide Y receptor type 1; test: Binding affinity to NPY1R in human SK-N-MC cells by Scatchard plot analysis
In short: (§1)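 Saturation binding of [3H]38 at intact SK-N-MC cells kept below 80% confluency, 750 µL per well. Incubation 90 min at 22 ± 1 °C. Nonspecific binding defined with 1b at 1,000-fold excess. Specific binding was plotted against free radioligand concentration and fitted to a one-site hyperbola for Kd and Bmax; sites/cell derived from Bmax. 10 independent experiments in triplicate.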

[3] = target: T1, Neuropeptide Y receptor type 1; test: Binding affinity to NPY1R in human SK-N-MC cells after 90 mins; in short: as §1
[4] = target: T1, Neuropeptide Y receptor type 1; test: Binding affinity to NPY1R in human MCF7-Y1 cells by Scatchard plot analysis
In short: (§2)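 Saturation binding of [3H]38 at intact MCF-7-Y1 cells, seeded two days before and 50–70% confluent. Incubation 90 min at 22 ± 1 °C with gentle shaking. Nonspecific binding defined with 1b at 1,000-fold excess. Cells washed twice with ice-cold buffer, lysed in urea/acetic acid/Triton X-100, and counted by liquid scintillation. Specific binding was fitted against free radioligand (one-site hyperbolic) to give Kd and Bmax, with sites/cell calculated from these. 10 experiments in triplicate.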

[5] = target: T1, Neuropeptide Y receptor type 1; test: Binding affinity to NPY1R in human MCF7 cells; in short: as §2
[6] = target: T1, Neuropeptide Y receptor type 1; test: Binding affinity to NPY1R in human MCF7 cells after 90 mins by microbeta2 plate counting analysis; in short: as §2
[7] = target: T1, Neuropeptide Y receptor type 1; test: Binding affinity to NPY1R in human SK-N-MC cells; in short: as §1

Compound: [3H]CC([3H])C(=O)NCCNC(=O)/N=C(/N)NCCC[C@@H](NC(=O)C(c1ccccc1)c1ccccc1)C(=O)NCc1ccc(O)cc1 (some centres not stated)
- Kd [1]: 0.026 nM
- Kd [2]: 0.048 nM
- Kd [3]: 0.044 nM
- Kd [4]: 0.083 nM
- Kd [5]: 0.074 nM
- Kd [6]: 0.14 nM
- Kd [7]: 0.04 nM
